Source: ChEMBL document CHEMBL3877267, “Synthesis, biological evaluation and molecular modeling of 1-oxa-4-thiaspiro- and 1,4-dithiaspiro[4.5]decane derivatives as potent and selective 5-HT1A receptor agonists” (Eur J Med Chem, 2017)
Activity calls are given as the source filed them. The rule behind the calls is not given here.

What was measured:
[1] = target: T1, Alpha-1B adrenergic receptor (Homo sapiens, UniProt P35368); assay: Displacement of [3H]prazosin from recombinant human alpha1b adrenergic receptor expressed in CHO cell membranes after 30 mins by TopCount liquid scintillation counting method
T1 sequence (P35368 whole entry): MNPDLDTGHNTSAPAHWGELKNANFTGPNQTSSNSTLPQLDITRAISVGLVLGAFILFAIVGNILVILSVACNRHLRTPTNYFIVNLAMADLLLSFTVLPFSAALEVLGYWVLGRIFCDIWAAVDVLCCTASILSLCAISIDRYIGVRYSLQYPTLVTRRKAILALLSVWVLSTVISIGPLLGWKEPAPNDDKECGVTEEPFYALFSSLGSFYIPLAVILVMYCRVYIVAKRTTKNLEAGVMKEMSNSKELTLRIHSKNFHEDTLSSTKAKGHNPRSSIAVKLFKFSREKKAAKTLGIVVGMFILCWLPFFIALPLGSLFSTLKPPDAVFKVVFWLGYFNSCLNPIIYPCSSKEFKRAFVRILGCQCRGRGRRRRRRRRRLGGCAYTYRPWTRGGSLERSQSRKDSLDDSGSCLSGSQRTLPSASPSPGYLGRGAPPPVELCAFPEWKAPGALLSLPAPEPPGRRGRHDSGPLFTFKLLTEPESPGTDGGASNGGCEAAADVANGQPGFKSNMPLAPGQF
How it was run: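 Membranes from CHO cells stably expressing each human α1 subtype (70 µg protein), incubated in 50 mM Tris pH 7.4 with 0.1–0.4 nM [3H]prazosin and competitor (1 pM–1 µM) for 30 min at 25 °C. Nonspecific binding defined with 10 µM tamsulosin. Filtration and scintillation counting. Ki by Cheng–Prusoff; pKi mean of 2–3 experiments in duplicate.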

[2] = target: T2, Alpha-1A adrenergic receptor (Homo sapiens, UniProt P35348); assay: Displacement of [3H]prazosin from recombinant human alpha1a adrenergic receptor expressed in CHO cell membranes after 30 mins by TopCount liquid scintillation counting method
T2 sequence (P35348 whole entry): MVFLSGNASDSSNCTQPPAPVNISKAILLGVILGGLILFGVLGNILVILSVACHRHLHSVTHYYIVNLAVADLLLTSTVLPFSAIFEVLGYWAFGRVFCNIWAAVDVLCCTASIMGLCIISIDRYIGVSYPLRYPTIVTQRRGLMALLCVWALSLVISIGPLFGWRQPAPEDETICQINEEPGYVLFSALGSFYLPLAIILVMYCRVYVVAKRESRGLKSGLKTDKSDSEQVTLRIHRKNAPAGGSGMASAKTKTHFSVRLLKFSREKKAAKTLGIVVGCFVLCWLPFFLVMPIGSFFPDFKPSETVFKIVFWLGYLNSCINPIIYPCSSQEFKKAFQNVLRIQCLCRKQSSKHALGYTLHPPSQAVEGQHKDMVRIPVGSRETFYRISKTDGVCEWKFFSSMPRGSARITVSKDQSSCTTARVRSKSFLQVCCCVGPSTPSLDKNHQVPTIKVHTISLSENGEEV
How it was run: (§1)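 Membranes from CHO cells stably expressing each human α1 subtype (70 µg protein), incubated in 50 mM Tris pH 7.4 with 0.1–0.4 nM [3H]prazosin and competitor (1 pM–1 µM) for 30 min at 25 °C. Nonspecific binding defined with 10 µM tamsulosin. Filtration and scintillation counting.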

[3] = target: T3, Alpha-1D adrenergic receptor (Homo sapiens, UniProt P25100); assay: Displacement of [3H]prazosin from recombinant human alpha1d adrenergic receptor expressed in CHO cell membranes after 30 mins by TopCount liquid scintillation counting method; how it was run: as §1
T3 sequence (P25100 whole entry): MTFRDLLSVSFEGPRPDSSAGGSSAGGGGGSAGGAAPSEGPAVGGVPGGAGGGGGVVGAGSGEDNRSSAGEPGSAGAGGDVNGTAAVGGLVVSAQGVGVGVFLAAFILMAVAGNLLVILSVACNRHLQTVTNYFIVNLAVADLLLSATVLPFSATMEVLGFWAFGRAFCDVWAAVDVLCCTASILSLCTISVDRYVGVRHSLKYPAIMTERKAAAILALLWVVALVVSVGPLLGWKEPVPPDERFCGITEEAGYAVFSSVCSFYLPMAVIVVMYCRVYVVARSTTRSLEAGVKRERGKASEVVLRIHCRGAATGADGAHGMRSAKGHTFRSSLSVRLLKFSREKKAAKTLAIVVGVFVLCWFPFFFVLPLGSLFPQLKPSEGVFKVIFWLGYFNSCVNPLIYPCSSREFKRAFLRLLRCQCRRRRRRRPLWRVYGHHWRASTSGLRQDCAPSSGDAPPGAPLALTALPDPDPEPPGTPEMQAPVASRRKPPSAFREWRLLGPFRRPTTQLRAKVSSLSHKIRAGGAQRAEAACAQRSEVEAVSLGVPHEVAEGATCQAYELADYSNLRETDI

[4] = target: T4, 5-hydroxytryptamine receptor 1A (Homo sapiens) (UniProt P08908); assay: Agonist activity at recombinant human 5-HT1A receptor expressed in HeLa cell membranes assessed as induction of [35S]GTPgammaS binding up to 10 uM preincubated for 20 mins followed by [35S]GTPgammaS addition measured after 30 mins by liquid scintillation counting method relative to serotonin; format: functional
T4 sequence (whole entry): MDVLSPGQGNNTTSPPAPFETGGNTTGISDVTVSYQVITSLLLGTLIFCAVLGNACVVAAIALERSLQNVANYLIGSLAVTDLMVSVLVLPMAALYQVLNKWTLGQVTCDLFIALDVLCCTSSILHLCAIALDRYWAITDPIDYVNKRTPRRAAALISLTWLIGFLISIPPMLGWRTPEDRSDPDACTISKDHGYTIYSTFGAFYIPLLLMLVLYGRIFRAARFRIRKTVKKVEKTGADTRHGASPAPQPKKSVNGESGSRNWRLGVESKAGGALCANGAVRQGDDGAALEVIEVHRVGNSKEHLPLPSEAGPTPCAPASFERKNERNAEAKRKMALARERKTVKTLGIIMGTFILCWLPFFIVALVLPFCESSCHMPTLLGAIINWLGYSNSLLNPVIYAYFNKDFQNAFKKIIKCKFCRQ
How it was run: (§2)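 HeLa membranes with recombinant human 5-HT1A (50-70 µg protein) in 20 mM HEPES, 3 mM MgSO4, 120 mM NaCl, pH 7.4. Pre-incubated with 30 µM GDP and drug (0.01 nM–10 µM) for 20 min at 30 °C, then 200 pM [35S]GTPγS added for 30 min at 30 °C. Nonspecific binding defined with 10 µM GTPγS. Filtration and scintillation counting. Emax and pD2 taken from concentration–response fits.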

[5] = target: T5, 5-hydroxytryptamine receptor 1A (Homo sapiens, UniProt P08908); assay: Displacement of [3H]8-OH-DPAT from recombinant human 5-HT1A receptor expressed in HeLa cell membranes after 30 mins by TopCount liquid scintillation counting method; format: cell-based
T5 sequence (P08908 whole entry): T4 sequence (whole entry)

[6] = target: T4, 5-hydroxytryptamine receptor 1A (Homo sapiens); assay: Agonist activity at recombinant human 5-HT1A receptor expressed in HeLa cell membranes assessed as induction of [35S]GTPgammaS binding preincubated for 20 mins followed by [35S]GTPgammaS addition measured after 30 mins by liquid scintillation counting method; format: functional; how it was run: as §2
[7] = Cytotoxicity against human SH-SY5Y cells assessed as reduction in cell viability after 24 hrs by MTT assay; format: toxicity, cell-based
How it was run: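 SH-SY5Y cells in DMEM with 10% heat-inactivated FBS, 2 mM L-glutamine, penicillin/streptomycin, 37 °C, 5% CO2; seeded 10,000 cells/well and incubated overnight. Compounds added at 0.1-100 μM for 24 h at 37 °C. MTT (0.5% w/v) added for 3 h, cells lysed in DMSO/EtOH 1:1, absorbance at 570 nm. IC50 taken as the concentration giving 50% growth inhibition.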

[8] = Neuroprotective activity against oligomycin A-induced cell death in human SH-SY5Y cells assessed as increase in cell viability at 1 uM after 24 hrs by MTT assay; format: functional
How it was run: (§3)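 SH-SY5Y cells seeded at 10,000 cells/well and grown 24 h at 37 °C, 5% CO2. Then co-incubated 24 h with compound at 1 μM plus one insult: H2O2 195 μM, oligomycin A 30 μM or rotenone 75 μM. Viability read by MTT at 570 nm. Given as percent neuroprotection ± SD from three independent experiments.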

[9] = Apparent permeability from basolateral to apical side in MDCK2-MDR1 cells at 75 uM after 120 mins by UV-Visible spectrophotometric method; format: ADME, cell-based, Canis lupus familiaris, MDCK-II; conditions: dog, MDCK-MDR1
How it was run: (§4)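 MDCKII-MDR1 cells seeded at 100,000 cells/cm² on Transwell inserts (0.4 µm pores); monolayers with TEER 800 Ohm cm² used. Equilibrated 30 min at 37 °C in pH 7.4 bicarbonate/glucose transport medium. Receiver sampled after 120 min at 37 °C, 5% CO2, quantified by UV-Vis. Papp calculated from acceptor/initial concentration. Triplicate wells, three experiments.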

[10] = Efflux ratio of apparent permeability from basolateral to apical over apical to basolateral side in MDCK2-MDR1 cells at 75 uM after 120 mins by UV-Visible spectrophotometric method; format: ADME, cell-based, Canis lupus familiaris; conditions: dog, MDCK-MDR1
[11] = Neuroprotective activity against H2O2-induced cell death in human SH-SY5Y cells assessed as increase in cell viability at 0.1 uM after 24 hrs by MTT assay; format: functional
How it was run: (§5)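 SH-SY5Y cells seeded at 10,000 cells/well and grown 24 h at 37 °C, 5% CO2. Then co-incubated 24 h with compound at 0.1 μM plus one insult: H2O2 195 μM, oligomycin A 30 μM or rotenone 75 μM. Viability read by MTT at 570 nm. Given as percent neuroprotection ± SD from three independent experiments.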

[12] = Neuroprotective activity against rotenone-induced cell death in human SH-SY5Y cells assessed as increase in cell viability at 1 uM after 24 hrs by MTT assay; format: functional; how it was run: as §3
[13] = Neuroprotective activity against oligomycin A-induced cell death in human SH-SY5Y cells assessed as increase in cell viability at 0.1 uM after 24 hrs by MTT assay; format: functional; how it was run: as §5
Mus musculus = assay: Analgesic activity in Swiss CD1 mouse assessed reduction in formalin-induced inflammatory pain by measuring reduction in time spent in licking or biting formalin injected hind paw at 10 mg/kg, ip pretreated for 15 mins followed by formalin injection measured every 5 mins for 10 to 60 mins; format: functional, organism-based
How it was run: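 Male Swiss […] mice, 25-30 g. Dosed i.p. in saline with 10% DMSO (5 ml/kg) 15 min before 5% formalin (10 µl) into the right hind paw. […] 8-10 mice per group; mean ± SEM; two-way repeated-measures ANOVA with Bonferroni post hoc test; scored blind.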

[14] = Apparent permeability from apical to basolateral side in MDCK2-MDR1 cells at 75 uM after 120 mins by UV-Visible spectrophotometric method; format: ADME, cell-based, Canis lupus familiaris, MDCK-II; conditions: dog, MDCK-MDR1; how it was run: as §4
[15] = Neuroprotective activity against rotenone-induced cell death in human SH-SY5Y cells assessed as increase in cell viability at 0.1 uM after 24 hrs by MTT assay; format: functional; how it was run: as §5
[16] = Neuroprotective activity against H2O2-induced cell death in human SH-SY5Y cells assessed as increase in cell viability at 1 uM after 24 hrs by MTT assay; format: functional; how it was run: as §3

Row | Structure (SMILES) | Ki [1] | Ki [2] | Ki [3] | Ki [5] | pD2 [6] | other results
1 | COc1ccccc1N1CCN(CC2CSC3(CCCCC3)S2)CC1 (stereo not given) | 407 nM | 200 nM | 100 nM | 3.02 nM | 8.61 | Emax [4]: 37%
2 | COc1ccccc1OCCNCC1COC2(CCCCC2)O1 (stereo not given) | 389 nM | 229 nM | 95.5 nM |  |  | 
3 | OO [HYDROGEN PEROXIDE] |  |  |  |  |  | IC50 at 24 h [7]: 195000 nM
4 | COc1ccccc1N1CCN(CCN2C(=O)CC3(CCCC3)CC2=O)CC1 |  |  |  |  | 9.27 | 
5 | c1ccc(OCCNCC2COC3(CCCCC3)O2)cc1 (stereo not given) | 977 nM | > 1000 nM | 550 nM |  |  | 
6 | c1ccc(OCCNCC2CSC3(CCCCC3)S2)cc1 (stereo not given) | 550 nM | > 1000 nM | 123 nM | 1.55 nM | 8.27 | Emax [4]: 85%
7 | c1ccc(OCCNCC2CSC3(CCCCC3)O2)cc1 (stereo not given) | 437 nM | > 1000 nM | 214 nM | 22.9 nM |  | 
8 | COc1ccccc1OCCNCC1CSC2(CCCCC2)S1 (stereo not given) | 195 nM | 186 nM | 34.7 nM | 0.933 nM | 9.58 | Activity [8]: 86%; Papp B→A at 2 h, 75 µM [9]: 10.9 ×10⁻⁶ cm/s; efflux ratio at 2 h, 75 µM [10]: 0.98; Activity [11]: 83%; Emax [4]: 74%; Activity [12]: 66%; Activity [13]: 81%; Activity (Mus musculus): Active; IC50 at 24 h [7]: 51000 nM; Papp A→B at 2 h, 75 µM [14]: 11.1 ×10⁻⁶ cm/s; Activity [15]: 62%; Activity [16]: 66%
9 | COc1ccccc1N1CCN(CC2CSC3(CCCCC3)O2)CC1 (stereo not given) | 191 nM | 57.5 nM | 38.9 nM | 5.01 nM |  | 
10 | C=C(C)[C@H]1Cc2c(ccc3c2O[C@@H]2COc4cc(OC)c(OC)cc4[C@@H]2C3=O)O1 [ROTENONE] |  |  |  |  |  | IC50 at 24 h [7]: 74100 nM
11 | COc1ccccc1OCCNCC1CSC2(CCCCC2)O1 (stereo not given) | 219 nM | 269 nM | 32.4 nM | 2.24 nM |  | 
12 | COc1ccccc1N1CCN(CC2COC3(CCCCC3)O2)CC1 (stereo not given) |  |  |  |  | 8.61 | 
13 | CC[C@H]1/C=C/C=C/C[C@@H](C)[C@H](O)[C@@](C)(O)C(=O)[C@@H](C)[C@H](O)[C@@H](C)C(=O)[C@@H](C)[C@H](O)[C@@H](C)/C=C/C(=O)O[C@@H]2[C@H](C)[C@H](CC1)O[C@]1(CC[C@H](C)[C@H](C[C@@H](C)O)O1)[C@H]2C [OLIGOMYCIN] |  |  |  |  |  | IC50 at 24 h [7]: 29000 nM
14 | COc1cccc(OC)c1OCCNCC1COC2(CCCCC2)O1 (stereo not given) | > 1000 nM | > 1000 nM | 1780 nM |  |  | 
